The target in experiment [1] is Mitogen-activated protein kinase 1 (Homo sapiens) (UniProt P28482). Description: Inhibition of MAPK1 at 1 uM.
Experiment [2] concerns the target Casein kinase I isoform alpha (Homo sapiens) (UniProt P48729). The experiment can be described thus: Inhibition of CSNK1A1 at 1 uM.
The test system of a further experiment is A549. Description: Antiproliferative activity against human A549 cells after 72 hrs by resazurin reduction assay. The class given is functional, cell-based. Particulars: A549, 72 h. A digest of the protocol: (§1)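 Cells seeded at 3,000 per well, left to adhere overnight, then given inhibitor as a 3-fold serial dilution from 0.0169 nM to 10 μM. After 72 h, 250 μg/mL resazurin was added, followed by 6 h more at 37 °C. Fluorescence was read at ex 560 / em 590 nm.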

Experiment [3] concerns the target T1, Serine/threonine-protein kinase Nek2 (Homo sapiens) (UniProt P51955).
T1 sequence (whole entry): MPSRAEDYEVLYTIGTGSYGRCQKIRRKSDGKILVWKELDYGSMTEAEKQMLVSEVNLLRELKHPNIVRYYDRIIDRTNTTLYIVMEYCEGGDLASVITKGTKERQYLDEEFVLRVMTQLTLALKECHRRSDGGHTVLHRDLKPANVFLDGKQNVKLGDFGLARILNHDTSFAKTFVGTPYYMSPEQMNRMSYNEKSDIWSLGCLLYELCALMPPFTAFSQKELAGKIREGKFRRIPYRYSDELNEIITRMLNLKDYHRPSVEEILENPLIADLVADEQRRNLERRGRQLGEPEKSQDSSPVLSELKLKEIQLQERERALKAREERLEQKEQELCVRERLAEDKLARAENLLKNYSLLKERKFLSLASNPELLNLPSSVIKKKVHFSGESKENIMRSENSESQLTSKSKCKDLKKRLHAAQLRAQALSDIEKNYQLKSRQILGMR
Description: Inhibition of NEK2 at 1 uM.

Experiment [4] in a line: Inhibition of PRKCB2 at 1 uM.
Experiment [5] addresses Phosphatidylinositol 4,5-bisphosphate 3-kinase catalytic subunit alpha isoform (Mus musculus, UniProt P42337). Description: Inhibition of mouse PI3Kalpha after 30 mins by fluorescence polarization assay. A digest of the protocol: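 Mouse PI3Kα 0.5 nM with 30 μM PIP₂, 5 mM MgCl₂, 200 μM ATP, 30 min at room temperature (~22 °C); stopped with 10 mM EDTA. Then 3 min with detector mix of 480 nM GST-Grp1 PH domain and 12 nM TAMRA-PIP₃. Fluorescence polarization read in 50 mM Hepes pH 7.4, 150 mM NaCl, 5 mM DTT, 0.05% CHAPS. Duplicate points, nonlinear regression fit.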
(In general: Polarisation of emitted light reports the rotation of a fluorescent probe.)

Experiment [6] deals with High affinity nerve growth factor receptor (Homo sapiens, UniProt P04629). The experiment can be described thus: Inhibition of TrkA.
Experiment [7] addresses Fibroblast growth factor receptor 1 (Homo sapiens) (UniProt P11362). Description: Inhibition of FGFR1 at 1 uM.
Experiment [8] concerns the target T2, Serine/threonine-protein kinase Chk1 (Homo sapiens) (UniProt O14757).
T2 sequence (whole entry): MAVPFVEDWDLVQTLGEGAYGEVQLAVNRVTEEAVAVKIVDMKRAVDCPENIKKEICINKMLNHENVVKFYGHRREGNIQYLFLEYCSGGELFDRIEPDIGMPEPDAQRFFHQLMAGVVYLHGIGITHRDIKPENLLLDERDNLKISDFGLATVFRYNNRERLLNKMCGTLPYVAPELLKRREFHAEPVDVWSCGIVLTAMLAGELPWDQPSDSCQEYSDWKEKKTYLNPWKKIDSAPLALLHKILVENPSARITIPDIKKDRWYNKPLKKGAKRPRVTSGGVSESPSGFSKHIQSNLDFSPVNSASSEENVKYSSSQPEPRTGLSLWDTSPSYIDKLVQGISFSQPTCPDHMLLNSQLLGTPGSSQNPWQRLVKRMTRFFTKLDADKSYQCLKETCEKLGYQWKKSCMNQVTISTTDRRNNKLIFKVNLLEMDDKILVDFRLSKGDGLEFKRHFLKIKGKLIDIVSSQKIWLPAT
The experiment can be described thus: Inhibition of CHEK1 at 1 uM.

Experiment [9] has as its target Serine/threonine-protein kinase 26 (Homo sapiens) (UniProt Q9P289). The experiment can be described thus: Inhibition of MST4 at 1 uM.
The target in experiment [10] is T3, Serine/threonine-protein kinase 3 (Homo sapiens) (UniProt Q13188).
T3 sequence (whole entry): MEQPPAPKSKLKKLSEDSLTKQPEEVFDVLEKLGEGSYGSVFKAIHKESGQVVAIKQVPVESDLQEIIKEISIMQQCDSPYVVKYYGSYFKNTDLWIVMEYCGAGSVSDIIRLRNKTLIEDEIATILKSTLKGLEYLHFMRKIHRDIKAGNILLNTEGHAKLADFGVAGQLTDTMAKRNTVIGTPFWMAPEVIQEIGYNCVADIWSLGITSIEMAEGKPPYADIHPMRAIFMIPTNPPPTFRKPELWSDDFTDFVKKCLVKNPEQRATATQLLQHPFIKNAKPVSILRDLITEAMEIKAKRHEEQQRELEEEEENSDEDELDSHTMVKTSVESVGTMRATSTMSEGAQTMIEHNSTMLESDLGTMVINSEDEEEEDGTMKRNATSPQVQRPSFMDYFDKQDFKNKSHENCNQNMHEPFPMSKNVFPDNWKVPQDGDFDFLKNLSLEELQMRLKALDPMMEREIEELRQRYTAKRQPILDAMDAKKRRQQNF
The experiment can be described thus: Inhibition of STK3 at 1 uM.

In experiment [11] the target is Mitogen-activated protein kinase kinase kinase kinase 4 (Homo sapiens) (UniProt O95819). The experiment can be described thus: Inhibition of MAP4K4 at 1 uM.
In experiment [12] the target is T4, 3-phosphoinositide-dependent protein kinase 1 (Homo sapiens, UniProt O15530).
T4 sequence (O15530 whole entry): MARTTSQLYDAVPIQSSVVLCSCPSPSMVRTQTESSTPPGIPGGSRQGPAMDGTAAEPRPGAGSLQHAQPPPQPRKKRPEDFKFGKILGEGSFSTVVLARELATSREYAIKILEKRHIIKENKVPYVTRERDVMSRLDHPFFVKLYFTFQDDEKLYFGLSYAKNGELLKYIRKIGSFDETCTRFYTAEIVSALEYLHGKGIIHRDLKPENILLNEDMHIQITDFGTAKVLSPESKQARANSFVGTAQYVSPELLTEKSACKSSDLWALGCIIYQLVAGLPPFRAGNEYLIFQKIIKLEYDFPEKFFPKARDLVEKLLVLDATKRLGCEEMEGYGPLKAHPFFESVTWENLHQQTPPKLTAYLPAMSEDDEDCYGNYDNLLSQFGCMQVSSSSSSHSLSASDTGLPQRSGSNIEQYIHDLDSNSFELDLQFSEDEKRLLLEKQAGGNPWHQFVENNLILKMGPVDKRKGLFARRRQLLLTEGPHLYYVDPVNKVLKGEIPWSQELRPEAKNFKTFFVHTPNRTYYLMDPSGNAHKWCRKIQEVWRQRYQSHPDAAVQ
Description: Inhibition of recombinant human His-tagged PDK1 catalytic domain using Ac-Sox-PKTFCGTPEYLAPEVRREPRILSEEEQEMFRDFDYIAD-NH2 as substrate by fluorescence-based spectrophotometry.

Another experiment deals with NCI-H460. Description: Antiproliferative activity against human H460 cells after 72 hrs by resazurin reduction assay. Particulars: NCI-H460, 72 h. Type of experiment: functional, cell-based. The procedure, abridged: as §1
On the technique in general: Alamar Blue is a resazurin reagent that responds to reducing activity.

Broadly, the inhibition is the change of the read-out against control, counted positive when it falls. As usually defined, the EC50 is the concentration at which the effect is half-maximal. Read a high EC50 as weaker potency. Broadly, the Ki is a dissociation constant, usually derived from enzyme kinetics or from competition with a known ligand. By IC50 is commonly meant the concentration that gives 50% inhibition. Lower therefore signals higher potency.

Mitogen-activated protein kinase kinase kinase kinase 4 (Homo sapiens), sequence (O95819 2-1239 limits assumed): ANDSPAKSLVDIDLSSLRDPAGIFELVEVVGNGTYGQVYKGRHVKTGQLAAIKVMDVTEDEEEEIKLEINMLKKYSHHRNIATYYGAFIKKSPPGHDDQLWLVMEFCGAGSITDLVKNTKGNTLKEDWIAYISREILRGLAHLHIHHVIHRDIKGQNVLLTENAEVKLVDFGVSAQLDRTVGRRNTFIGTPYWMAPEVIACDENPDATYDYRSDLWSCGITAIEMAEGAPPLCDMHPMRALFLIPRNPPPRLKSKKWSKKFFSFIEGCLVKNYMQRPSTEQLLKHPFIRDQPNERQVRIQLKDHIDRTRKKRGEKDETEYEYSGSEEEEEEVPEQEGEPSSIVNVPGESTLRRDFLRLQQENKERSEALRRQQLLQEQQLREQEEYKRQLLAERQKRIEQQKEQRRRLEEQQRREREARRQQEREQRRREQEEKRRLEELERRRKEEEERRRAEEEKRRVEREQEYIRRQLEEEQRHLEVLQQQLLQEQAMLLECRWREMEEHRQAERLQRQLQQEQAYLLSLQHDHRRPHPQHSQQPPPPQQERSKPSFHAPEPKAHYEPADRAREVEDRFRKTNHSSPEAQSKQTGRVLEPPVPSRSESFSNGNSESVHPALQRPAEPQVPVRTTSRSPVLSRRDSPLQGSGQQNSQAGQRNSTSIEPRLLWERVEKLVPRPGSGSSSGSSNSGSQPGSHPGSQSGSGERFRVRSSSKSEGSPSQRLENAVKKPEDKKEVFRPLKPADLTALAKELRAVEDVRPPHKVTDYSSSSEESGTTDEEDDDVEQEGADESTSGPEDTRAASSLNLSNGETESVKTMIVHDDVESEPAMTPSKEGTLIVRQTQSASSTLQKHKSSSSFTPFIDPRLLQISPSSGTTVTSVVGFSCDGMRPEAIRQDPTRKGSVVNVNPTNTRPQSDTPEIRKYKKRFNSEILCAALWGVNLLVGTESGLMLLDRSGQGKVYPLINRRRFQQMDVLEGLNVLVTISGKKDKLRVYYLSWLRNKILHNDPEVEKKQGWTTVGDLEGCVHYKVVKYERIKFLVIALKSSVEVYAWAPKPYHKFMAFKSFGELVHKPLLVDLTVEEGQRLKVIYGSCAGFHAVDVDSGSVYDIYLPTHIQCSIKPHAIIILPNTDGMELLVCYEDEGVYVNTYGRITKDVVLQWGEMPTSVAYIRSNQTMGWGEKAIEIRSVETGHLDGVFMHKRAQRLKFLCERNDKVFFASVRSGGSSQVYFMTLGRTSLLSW
High affinity nerve growth factor receptor, sequence (P04629 whole entry): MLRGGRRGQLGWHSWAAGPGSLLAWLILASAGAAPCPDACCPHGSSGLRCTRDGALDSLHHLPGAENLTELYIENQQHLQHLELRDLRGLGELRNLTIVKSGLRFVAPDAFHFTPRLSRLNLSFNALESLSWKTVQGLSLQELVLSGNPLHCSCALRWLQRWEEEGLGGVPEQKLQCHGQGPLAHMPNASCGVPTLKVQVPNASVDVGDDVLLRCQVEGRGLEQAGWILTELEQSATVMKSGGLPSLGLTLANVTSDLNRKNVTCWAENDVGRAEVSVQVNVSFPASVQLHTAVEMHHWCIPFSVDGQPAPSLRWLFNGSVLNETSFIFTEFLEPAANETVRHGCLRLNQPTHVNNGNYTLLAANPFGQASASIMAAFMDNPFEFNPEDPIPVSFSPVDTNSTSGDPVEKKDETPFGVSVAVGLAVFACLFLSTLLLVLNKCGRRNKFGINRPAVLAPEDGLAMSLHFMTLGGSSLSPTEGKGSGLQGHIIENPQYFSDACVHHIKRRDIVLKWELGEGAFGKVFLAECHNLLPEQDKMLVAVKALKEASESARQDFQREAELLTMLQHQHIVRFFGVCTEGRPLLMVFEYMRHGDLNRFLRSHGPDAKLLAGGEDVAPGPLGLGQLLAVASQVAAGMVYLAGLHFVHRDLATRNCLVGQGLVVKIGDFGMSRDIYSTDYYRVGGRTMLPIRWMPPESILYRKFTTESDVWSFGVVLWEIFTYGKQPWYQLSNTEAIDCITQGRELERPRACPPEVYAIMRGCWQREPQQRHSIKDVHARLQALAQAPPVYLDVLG
Phosphatidylinositol 4,5-bisphosphate 3-kinase catalytic subunit alpha isoform, sequence (P42337 whole entry, the tested form may be a part, canonical isoform): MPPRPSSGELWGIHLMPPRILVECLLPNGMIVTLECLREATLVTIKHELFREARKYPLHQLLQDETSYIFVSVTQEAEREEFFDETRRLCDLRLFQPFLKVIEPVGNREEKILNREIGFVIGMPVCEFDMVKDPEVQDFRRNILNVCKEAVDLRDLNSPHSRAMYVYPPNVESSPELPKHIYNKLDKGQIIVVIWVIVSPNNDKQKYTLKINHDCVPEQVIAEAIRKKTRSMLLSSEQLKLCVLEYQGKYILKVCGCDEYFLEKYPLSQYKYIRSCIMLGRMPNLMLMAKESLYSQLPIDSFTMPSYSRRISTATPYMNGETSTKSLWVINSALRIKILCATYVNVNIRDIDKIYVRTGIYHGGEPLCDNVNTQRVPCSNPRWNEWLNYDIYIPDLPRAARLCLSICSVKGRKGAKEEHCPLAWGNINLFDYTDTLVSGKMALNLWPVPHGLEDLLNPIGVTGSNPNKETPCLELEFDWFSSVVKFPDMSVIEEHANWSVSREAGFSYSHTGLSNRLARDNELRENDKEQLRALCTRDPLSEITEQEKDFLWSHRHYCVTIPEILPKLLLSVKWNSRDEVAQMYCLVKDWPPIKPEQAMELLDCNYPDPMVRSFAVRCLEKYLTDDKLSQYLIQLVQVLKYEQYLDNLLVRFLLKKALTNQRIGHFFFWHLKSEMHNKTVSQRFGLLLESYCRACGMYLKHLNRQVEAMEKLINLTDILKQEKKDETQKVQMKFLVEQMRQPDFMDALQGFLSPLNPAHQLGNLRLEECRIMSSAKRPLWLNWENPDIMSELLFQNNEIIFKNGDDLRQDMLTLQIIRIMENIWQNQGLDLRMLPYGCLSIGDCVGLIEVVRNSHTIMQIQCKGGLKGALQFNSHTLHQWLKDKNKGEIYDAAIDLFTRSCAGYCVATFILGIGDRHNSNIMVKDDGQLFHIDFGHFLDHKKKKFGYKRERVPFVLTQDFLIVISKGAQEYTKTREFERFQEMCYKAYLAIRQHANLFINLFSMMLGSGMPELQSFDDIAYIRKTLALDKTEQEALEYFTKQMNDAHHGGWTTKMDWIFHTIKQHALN
Mitogen-activated protein kinase 1 (Homo sapiens), sequence (P28482 whole entry, canonical isoform): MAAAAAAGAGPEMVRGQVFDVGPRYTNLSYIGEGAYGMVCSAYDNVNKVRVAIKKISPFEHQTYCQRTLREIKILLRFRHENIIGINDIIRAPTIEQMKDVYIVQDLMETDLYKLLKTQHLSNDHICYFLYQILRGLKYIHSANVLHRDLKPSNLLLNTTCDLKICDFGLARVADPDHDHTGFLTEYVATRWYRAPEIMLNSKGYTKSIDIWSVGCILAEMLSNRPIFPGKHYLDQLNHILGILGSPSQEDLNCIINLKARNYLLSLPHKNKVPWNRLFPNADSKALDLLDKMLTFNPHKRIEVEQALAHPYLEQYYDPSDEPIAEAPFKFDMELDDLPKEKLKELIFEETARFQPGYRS
Serine/threonine-protein kinase 26 (Homo sapiens), sequence (Q9P289 2-416 limits assumed): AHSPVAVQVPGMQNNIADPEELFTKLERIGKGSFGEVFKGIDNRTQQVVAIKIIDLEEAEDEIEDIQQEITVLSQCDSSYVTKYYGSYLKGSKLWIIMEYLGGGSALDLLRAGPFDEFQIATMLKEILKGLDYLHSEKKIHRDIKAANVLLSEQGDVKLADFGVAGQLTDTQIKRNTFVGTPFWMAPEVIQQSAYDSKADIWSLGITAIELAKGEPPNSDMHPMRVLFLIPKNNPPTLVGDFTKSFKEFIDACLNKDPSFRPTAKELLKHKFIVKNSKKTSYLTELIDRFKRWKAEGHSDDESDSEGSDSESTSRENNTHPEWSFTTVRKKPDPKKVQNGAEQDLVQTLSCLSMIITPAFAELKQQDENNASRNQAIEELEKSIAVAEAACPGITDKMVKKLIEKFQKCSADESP
Casein kinase I isoform alpha (Homo sapiens), sequence (P48729 2-337 limits assumed): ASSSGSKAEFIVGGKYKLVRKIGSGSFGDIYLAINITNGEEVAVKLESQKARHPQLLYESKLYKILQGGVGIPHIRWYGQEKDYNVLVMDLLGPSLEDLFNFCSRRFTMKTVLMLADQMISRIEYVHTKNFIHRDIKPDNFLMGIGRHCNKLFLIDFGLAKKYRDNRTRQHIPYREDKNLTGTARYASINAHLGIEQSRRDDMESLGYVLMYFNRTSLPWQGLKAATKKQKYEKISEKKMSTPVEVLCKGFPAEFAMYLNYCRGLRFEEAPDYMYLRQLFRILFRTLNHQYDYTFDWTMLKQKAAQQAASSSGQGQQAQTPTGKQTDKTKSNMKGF
Fibroblast growth factor receptor 1 (Homo sapiens), sequence (P11362 22-822 limits assumed): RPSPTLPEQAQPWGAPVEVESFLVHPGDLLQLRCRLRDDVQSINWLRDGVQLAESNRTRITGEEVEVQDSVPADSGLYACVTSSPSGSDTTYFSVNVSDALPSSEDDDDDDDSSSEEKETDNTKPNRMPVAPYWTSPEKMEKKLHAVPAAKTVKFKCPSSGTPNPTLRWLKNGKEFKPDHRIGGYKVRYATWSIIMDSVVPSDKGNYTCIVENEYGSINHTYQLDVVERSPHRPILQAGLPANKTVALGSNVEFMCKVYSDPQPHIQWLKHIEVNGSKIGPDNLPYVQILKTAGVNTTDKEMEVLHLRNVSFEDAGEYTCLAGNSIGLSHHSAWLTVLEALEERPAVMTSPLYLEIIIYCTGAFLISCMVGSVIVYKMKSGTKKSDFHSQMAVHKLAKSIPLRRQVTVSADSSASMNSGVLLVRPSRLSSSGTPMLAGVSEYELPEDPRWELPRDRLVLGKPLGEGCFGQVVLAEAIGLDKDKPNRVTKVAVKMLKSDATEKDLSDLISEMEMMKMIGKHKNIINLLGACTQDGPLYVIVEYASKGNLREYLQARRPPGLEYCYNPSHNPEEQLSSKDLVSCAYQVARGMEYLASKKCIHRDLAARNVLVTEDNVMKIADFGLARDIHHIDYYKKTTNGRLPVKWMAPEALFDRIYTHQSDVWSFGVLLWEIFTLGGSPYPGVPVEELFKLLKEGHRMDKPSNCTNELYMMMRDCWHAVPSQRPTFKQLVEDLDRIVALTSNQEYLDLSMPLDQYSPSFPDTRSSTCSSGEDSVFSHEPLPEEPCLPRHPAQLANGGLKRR

As for `CC(=O)N1CC[C@@H](Nc2cncc(C(=O)c3cn(C(C)C)c4ncnc(N)c34)n2)[C@H]1c1ccccc1`, the inhibition in experiment [1] is 3%; in experiment [2], 7%; in experiment [3] it was -3%; in [4], 1%; in experiment [7], 6%; in experiment [8], 7%. Also, the figures for the inhibition in [9], in experiment [10] and in [11] were -6%, 0% and 23%, respectively. Besides, the EC50 in the experiment on A549 stood at 5200 nM; in the experiment on NCI-H460 it was 1700 nM. The Ki in experiment [5] was 1900 nM; in experiment [12], 1.4 nM. Moreover, the IC50 in experiment [6] came out at 910 nM.
For the molecule `CC(=O)N1CC[C@@H](Nc2cncc(C(=O)c3cn(C(C)C)c4ncnc(N)c34)n2)[C@H]1c1ccc(F)cc1`, the inhibition in [1] is -4%; in [2], 4%; in [3], -2%; in experiment [4] it was 15%; in experiment [7], 7%; in experiment [8], 24%. Further, the inhibition in experiment [9] came to 8%; in experiment [10], 12%; in [11], 50%. In addition, the EC50 amounted to 2200 nM with A549 and 1900 nM in the experiment on NCI-H460. For the same molecule, the Ki in [5] is 1300 nM; in experiment [12] it was 1.4 nM. The IC50 in [6] turned out to be 620 nM.
On to `CC(C)n1cc(C(=O)c2cncc(N[C@@H]3CCN(C=O)[C@@H]3c3ccc(F)cc3)n2)c2c(N)ncnc21`, for which the inhibition came out at 5% in experiment [1]; 7% in experiment [2]; 3% in experiment [3]; 14% in [4]; 17% in experiment [7]; 38% in experiment [8]. The inhibition in experiment [9] was found to be 4%; in experiment [10], 13%; in experiment [11], 57%. Besides, the values for the EC50 with A549 and in the experiment on NCI-H460 were 1800 nM and 700 nM, respectively. In addition, the Ki in experiment [5] came to 130 nM; in experiment [12], 0.7 nM. In experiment [6], this molecule displayed an IC50 of 200 nM.

The values above are taken from ChEMBL document CHEMBL1938337, “Discovery of novel, potent, and selective inhibitors of 3-phosphoinositide-dependent kinase (PDK1)” (J Med Chem, 2011).
